# According to ChEMBL document CHEMBL1137665, “Antistaphylococcal activity of CG400549, a new experimental FabI inhibitor, compared with that of other agents” (2007):
# Experiments:
# Staphylococcus aureus [1] = test: Antimicrobial activity against methicillin-susceptible Staphylococcus aureus by agar dilution CLSI method; assay type: functional
# Procedure, shortened: (§1)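 CLSI agar dilution MIC against S. aureus clinical isolates. Calcium was added to the medium for daptomycin testing. Vancomycin plates were read after a full 24-h incubation.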
# Staphylococcus aureus [2] = test: Antimicrobial activity against methicillin-resistant Staphylococcus aureus by agar dilution CLSI method; assay type: functional; procedure, shortened: as §1
# Staphylococcus aureus [3] = test: Antimicrobial activity against methicillin and vancomycin-resistant Staphylococcus aureus 509 after single-step resistance selection by agar dilution CLSI method; assay type: functional
# Procedure, shortened: (§2)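 Single-step selection on drug-containing agar across 10 strains (2 MSSA, 8 MRSA, including VRSA and VISA). Colonies arising on confluent background growth were retested by CLSI agar dilution MIC. Resistance was defined as an MIC more than 4× the parent MIC.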
# Staphylococcus aureus [4] = test: Antimicrobial activity against community-acquired vancomycin-intermediate Staphylococcus aureus 504 by agar dilution CLSI method; assay type: functional; procedure, shortened: as §1
# Staphylococcus aureus [5] = test: Antimicrobial activity against vancomycin-resistant Staphylococcus aureus 509 Michigan after 28 passages by multi-step resistance selection technique; assay type: functional
# Procedure, shortened: (§3)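 Multistep selection: 10 S. aureus strains (8 MRSA incl. two VRSA, two VISA; 2 MSSA) serially passaged daily at subinhibitory concentrations of each antimicrobial; MICs of mutants retested and compared with parent; clone identity versus parent confirmed by pulsed-field gel electrophoresis at study end.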
# Staphylococcus aureus [6] = test: Antimicrobial activity against methicillin-susceptible Staphylococcus aureus 540 after 36 passages by multi-step resistance selection technique; assay type: functional
# Procedure, shortened: (§4)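 Multistep selection by daily serial passage of each strain in subinhibitory drug concentrations for the stated number of passages. Mutant MIC was then determined. Identity of mutants and parents was confirmed by pulsed-field gel electrophoresis.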
# Staphylococcus aureus [7] = test: Antimicrobial activity against vancomycin-resistant Staphylococcus aureus 509 Michigan after 28 passages with Linezolid measured after 10 antibiotic-free subculture by multi-step resistance selection technique; assay type: functional
# Procedure, shortened: (§5)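 Multistep-selected mutants (daily passage at subinhibitory drug levels) then subcultured 10 times daily on antibiotic-free medium; MIC redetermined afterwards and compared with the MIC recorded at the end of selection; clone identity to parent checked by pulsed-field gel electrophoresis.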
# Staphylococcus aureus [8] = test: Antimicrobial activity against methicillin-resistant Staphylococcus aureus 525 after single-step resistance selection by agar dilution CLSI method; assay type: functional; procedure, shortened: as §2
# Staphylococcus aureus [9] = test: Antimicrobial activity against methicillin-resistant vancomycin-intermediate Staphylococcus aureus 555 after single-step resistance selection by agar dilution CLSI method; assay type: functional; procedure, shortened: as §2
# Staphylococcus aureus [10] = test: Antimicrobial activity against panton-valentine leukocidin-positive community-acquired methicillin-resistant Staphylococcus aureus 490 after 22 passages by multi-step resistance selection technique; assay type: functional; procedure, shortened: as §3
# Staphylococcus aureus [11] = test: Antimicrobial activity against methicillin-susceptible Staphylococcus aureus 543 after single-step resistance selection by agar dilution CLSI method; assay type: functional; procedure, shortened: as §2
# Staphylococcus aureus [12] = test: Antimicrobial activity against vancomycin-intermediate Staphylococcus aureus 504 after 22 passages by multi-step resistance selection technique; assay type: functional
# Procedure, shortened: (§6)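 Multistep selection: S. aureus strains (MSSA and MRSA, including VISA and VRSA) were passaged serially once daily in subinhibitory concentrations of each antimicrobial. Mutant and parent identities were confirmed by pulsed-field gel electrophoresis at the end of the study. Mutant MIC stability was checked after 10 daily subcultures on antibiotic-free media.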
# Staphylococcus aureus [13] = test: Antimicrobial activity against panton-valentine leukocidin-negative community-acquired methicillin-resistant Staphylococcus aureus 481 after 37 passages by multi-step resistance selection technique; assay type: functional; procedure, shortened: as §4
# Staphylococcus aureus [14] = test: Antimicrobial activity against methicillin-resistant vancomycin-intermediate Staphylococcus aureus 504 after single-step resistance selection by agar dilution CLSI method; assay type: functional; procedure, shortened: as §2
# Staphylococcus aureus [15] = test: Antimicrobial activity against vancomycin-intermediate Staphylococcus aureus 504 after 22 passages with Linezolid measured after 10 times antibiotic-free subculture by multi-step resistance selection technique; assay type: functional; procedure, shortened: as §5
# Staphylococcus aureus [16] = test: Antimicrobial activity against methicillin-susceptible Staphylococcus aureus 540 after 36 passages with Linezolid measured after 10 antibiotic-free subculture by multi-step resistance selection technique; assay type: functional
# Procedure, shortened: (§7)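 Mutants from multistep daily serial passage in subinhibitory drug were then subcultured daily 10 times on antibiotic-free medium. MIC was redetermined after these subcultures to assess stability. Clone identity was checked by pulsed-field gel electrophoresis.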
# Staphylococcus aureus [17] = test: Antimicrobial activity against panton-valentine leukocidin-positive community-acquired methicillin-resistant Staphylococcus aureus 490 after 22 passages with Linezolid measured after 10 antibiotic-free subculture by multi-step resistance selection technique; assay type: functional; procedure, shortened: as §5
# Staphylococcus aureus [18] = test: Antimicrobial activity against methicillin-resistant Staphylococcus aureus 547 after 48 passages with Linezolid measured after 10 antibiotic-free subculture by multi-step resistance selection technique; assay type: functional; procedure, shortened: as §7
# Staphylococcus aureus [19] = test: Antimicrobial activity against methicillin-resistant Staphylococcus aureus 547 after single-step resistance selection by agar dilution CLSI method; assay type: functional; procedure, shortened: as §2
# Staphylococcus aureus [20] = test: Antimicrobial activity against panton-valentine leukocidin-negative community-acquired methicillin-resistant Staphylococcus aureus 481 after 37 passages with Linezolid measured after 10 antibiotic-free subculture by multi-step resistance selection technique; assay type: functional; procedure, shortened: as §7
# Staphylococcus aureus [21] = test: Antimicrobial activity against methicillin-susceptible Staphylococcus aureus 540 after single-step resistance selection by agar dilution CLSI method; assay type: functional; procedure, shortened: as §2
# Staphylococcus aureus [22] = test: Antimicrobial activity against methicillin-susceptible Staphylococcus aureus 543 after 15 passages with Linezolid measured after 10 antibiotic-free subculture by multi-step resistance selection technique; assay type: functional; procedure, shortened: as §7
# Staphylococcus aureus [23] = test: Antimicrobial activity against methicillin and vancomycin-resistant Staphylococcus aureus 510 after single-step resistance selection by agar dilution CLSI method; assay type: functional; procedure, shortened: as §2
# Staphylococcus aureus [24] = test: Antimicrobial activity against methicillin-resistant Staphylococcus aureus 490 after single-step resistance selection by agar dilution CLSI method; assay type: functional; procedure, shortened: as §2
# Staphylococcus aureus [25] = test: Antimicrobial activity against methicillin-resistant Staphylococcus aureus 547 after 48 passages by multi-step resistance selection technique; assay type: functional; procedure, shortened: as §4
# Staphylococcus aureus [26] = test: Antimicrobial activity against methicillin-resistant Staphylococcus aureus 481 after single-step resistance selection by agar dilution CLSI method; assay type: functional; procedure, shortened: as §2
# Staphylococcus aureus [27] = test: Antimicrobial activity against vancomycin-resistant Staphylococcus aureus 510 Hershey after 50 passages by multi-step resistance selection technique; assay type: functional; procedure, shortened: as §3
# Staphylococcus aureus [28] = test: Antimicrobial activity against methicillin-susceptible Staphylococcus aureus 543 after 15 passages by multi-step resistance selection technique; assay type: functional; procedure, shortened: as §4
# Staphylococcus aureus [29] = test: microbe, parasite or virus in culture; conditions: 543
# Staphylococcus aureus [30] = test: microbe, parasite or virus in culture; conditions: 481
# Staphylococcus aureus [31] = test: Antimicrobial activity against methicillin-susceptible Staphylococcus aureus 540 after 50 passages by multi-step resistance selection technique
# Staphylococcus aureus [32] = test: Antimicrobial activity against vancomycin-intermediate Staphylococcus aureus 504 after 50 passages by multi-step resistance selection technique; assay type: functional; procedure, shortened: as §6
# Staphylococcus aureus [33] = test: Antimicrobial activity against vancomycin-resistant Staphylococcus aureus 510 Hershey by agar dilution CLSI method; assay type: functional
# Procedure, shortened: (§8)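 Agar dilution MIC per CLSI methodology; calcium supplemented for daptomycin testing; vancomycin plates read after a full 24-h incubation.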
# Staphylococcus aureus [34] = test: Antimicrobial activity against vancomycin-resistant Staphylococcus aureus 509 Michigan after 20 passages with daptomycin measured after 10 antibiotic-free subculture by multi-step resistance selection technique; assay type: functional; procedure, shortened: as §5
# Staphylococcus aureus [35] = test: microbe, parasite or virus in culture; conditions: 547
# Staphylococcus aureus [36] = test: Antimicrobial activity against vancomycin-intermediate Staphylococcus aureus 555 Hershey after 50 passages by multi-step resistance selection technique; assay type: functional; procedure, shortened: as §3
# Staphylococcus aureus [37] = test: Antimicrobial activity against panton-valentine leukocidin-positive community-acquired methicillin-resistant Staphylococcus aureus 490 after 50 passages by multi-step resistance selection technique
# Staphylococcus aureus [38] = test: Antimicrobial activity against vancomycin-resistant Staphylococcus aureus 509 Michigan by agar dilution CLSI method; assay type: functional; procedure, shortened: as §8
# Staphylococcus aureus [39] = test: microbe, parasite or virus in culture; conditions: 525
# Staphylococcus aureus [40] = test: Antimicrobial activity against vancomycin-resistant Staphylococcus aureus 509 Michigan after 14 passages with CG400549 measured after 10 antibiotic-free subculture by multi-step resistance selection technique; assay type: functional; procedure, shortened: as §5
# Staphylococcus aureus [41] = test: Antimicrobial activity against vancomycin-intermediate Staphylococcus aureus 555 Hershey by agar dilution CLSI method; assay type: functional; procedure, shortened: as §8
# Staphylococcus aureus [42] = test: Antimicrobial activity against vancomycin-resistant Staphylococcus aureus 510 Hershey after 14 passages with CG400549 measured after 10 antibiotic-free subculture by multi-step resistance selection technique; assay type: functional; procedure, shortened: as §5
# Staphylococcus aureus [43] = test: Antimicrobial activity against vancomycin-intermediate Staphylococcus aureus 555 Hershey after 14 passages with CG400549 measured after 10 antibiotic-free subculture by multi-step resistance selection technique; assay type: functional; procedure, shortened: as §5
smiles,measurement,setting,value
CC[C@H]1OC(=O)[C@H](C)[C@@H](O[C@H]2C[C@@](C)(OC)[C@@H](O)[C@H](C)O2)[C@H](C)[C@@H](O[C@@H]2O[C@H](C)C[C@H](N(C)C)[C@H]2O)[C@](C)(O)C[C@@H](C)CN(C)[C@H](C)[C@@H](O)[C@]1(C)O [AZITHROMYCIN],MIC50,Staphylococcus aureus [1],1 µg/mL
same,MIC90,Staphylococcus aureus [1],> 64 µg/mL
same,MIC50,Staphylococcus aureus [2],> 64 µg/mL
C[C@H]1COc2c(N3CCN(C)CC3)c(F)cc3c(=O)c(C(=O)O)cn1c23.C[C@H]1COc2c(N3CCN(C)CC3)c(F)cc3c(=O)c(C(=O)O)cn1c23.O [LEVOFLOXACIN],MIC50,Staphylococcus aureus [1],0.25 µg/mL
same,MIC90,Staphylococcus aureus [1],4 µg/mL
same,MIC50,Staphylococcus aureus [2],1 µg/mL
same,MIC90,Staphylococcus aureus [2],> 32 µg/mL
CC(=O)NC[C@H]1CN(c2ccc(N3CCOCC3)c(F)c2)C(=O)O1 [LINEZOLID],MIC,Staphylococcus aureus [3],0.5 µg/mL
same,MIC,Staphylococcus aureus [4],1 µg/mL
same,MIC,Staphylococcus aureus [5],16 µg/mL
same,MIC,Staphylococcus aureus [6],32 µg/mL
same,MIC,Staphylococcus aureus [7],32 µg/mL
same,MIC,Staphylococcus aureus [8],0.5 µg/mL
same,MIC,Staphylococcus aureus [9],0.5 µg/mL
same,MIC,Staphylococcus aureus [10],32 µg/mL
same,MIC,Staphylococcus aureus [11],0.5 µg/mL
same,MIC,Staphylococcus aureus [12],8 µg/mL
same,MIC,Staphylococcus aureus [13],32 µg/mL
same,MIC,Staphylococcus aureus [14],0.5 µg/mL
same,MIC,Staphylococcus aureus [15],8 µg/mL
same,MIC,Staphylococcus aureus [16],16 µg/mL
same,MIC50,Staphylococcus aureus [1],1 µg/mL
same,MIC90,Staphylococcus aureus [1],2 µg/mL
same,MIC50,Staphylococcus aureus [2],1 µg/mL
same,MIC90,Staphylococcus aureus [2],2 µg/mL
same,MIC,Staphylococcus aureus [17],32 µg/mL
same,MIC,Staphylococcus aureus [18],32 µg/mL
same,MIC,Staphylococcus aureus [19],0.5 µg/mL
same,MIC,Staphylococcus aureus [20],32 µg/mL
same,MIC,Staphylococcus aureus [21],0.5 µg/mL
same,MIC,Staphylococcus aureus [22],32 µg/mL
same,MIC,Staphylococcus aureus [23],0.5 µg/mL
same,MIC,Staphylococcus aureus [24],0.5 µg/mL
same,MIC,Staphylococcus aureus [25],32 µg/mL
same,MIC,Staphylococcus aureus [26],0.5 µg/mL
same,MIC,Staphylococcus aureus [27],16 µg/mL
same,MIC,Staphylococcus aureus [28],32 µg/mL
CN[C@H](CC(C)C)C(=O)N[C@H]1C(=O)N[C@@H](CC(N)=O)C(=O)N[C@H]2C(=O)N[C@H]3C(=O)N[C@H](C(=O)N[C@H](C(=O)O)c4cc(O)cc(O)c4-c4cc3ccc4O)[C@H](O)c3ccc(c(Cl)c3)Oc3cc2cc(c3O[C@@H]2O[C@H](CO)[C@@H](O)[C@H](O)[C@H]2O[C@H]2C[C@](C)(N)[C@H](O)[C@H](C)O2)Oc2ccc(cc2Cl)[C@H]1O [VANCOMYCIN],MIC,Staphylococcus aureus [4],8 µg/mL
same,MIC,Staphylococcus aureus [29],8 µg/mL
same,MIC,Staphylococcus aureus [30],8 µg/mL
same,MIC,Staphylococcus aureus [31],8 µg/mL
same,MIC,Staphylococcus aureus [32],8 µg/mL
same,MIC,Staphylococcus aureus [7],> 64 µg/mL
same,MIC,Staphylococcus aureus [33],64 µg/mL
same,MIC,Staphylococcus aureus [34],32 µg/mL
same,MIC,Staphylococcus aureus [35],8 µg/mL
same,MIC,Staphylococcus aureus [36],8 µg/mL
same,MIC,Staphylococcus aureus [37],8 µg/mL
same,MIC,Staphylococcus aureus [38],> 64 µg/mL
same,MIC,Staphylococcus aureus [39],8 µg/mL
same,MIC,Staphylococcus aureus [40],16 µg/mL
same,MIC,Staphylococcus aureus [15],8 µg/mL
same,MIC50,Staphylococcus aureus [1],1 µg/mL
same,MIC90,Staphylococcus aureus [1],2 µg/mL
same,MIC,Staphylococcus aureus [41],8 µg/mL
same,MIC50,Staphylococcus aureus [2],1 µg/mL
same,MIC90,Staphylococcus aureus [2],2 µg/mL
same,MIC,Staphylococcus aureus [42],16 µg/mL
same,MIC,Staphylococcus aureus [43],8 µg/mL
